Consider nine compounds from publication PMC8853157 (Medicinal Chemistry Research, 2022).

“Also recorded” adds a separate entry of the source.

Assay [1] has as its target LFA-1/ICAM-1 (Homo sapiens, UniProt P20701). Description: Jurkat T-cell adhesion assay. It is filed as cell-based. As to conditions: for LFA-1/ICAM-1 antagonist activity in words / IC50 level in words: Jurkat T-cell adhesion assay; for LFA-1/ICAM-1 antagonist activity in words: compared with Lifitegrast. The method in brief: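 Jurkat E6-1 cells (RPMI 1640, 5% FBS, 37 °C, 5% CO2) labeled with 8 μM BCECF for 15 min at room temperature. Cells (5 × 10^5/well) preincubated with compound for 30 min at 37 °C, then settled 1 h at 37 °C on recombinant human ICAM-1–Fc-coated wells. Titration 10−10–10−4 M in triplicate lanes. Non-adherent cells washed off; adherent-cell fluorescence read; IC50 by four-parameter logistic regression.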

In assay [2] the test system is dry eye mice model. The assay can be described thus: Goblet cell density. In kind it is in vivo, C57/BL6 mice. As to conditions: 14 days, vs dry eye model group. The procedure, abridged:
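Dry eye was induced in female C57/BL6 mice (6–8 weeks, n = 5/group) by RH 15, 2 m/s airflow, 21–23 °C and s.c. scopolamine hydrobromide (0.5 mg/0.2 ml) three times daily for 14 days. Eye drops (5 µL) went to both eyes twice daily. Central frozen sections (6 µm) were PAS-stained, and goblet cells per mm were counted by image analysis. Mean ± SEM, 10 eyes/group.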

The subject of assay [3] is dry eye mice model. Description: TUNEL staining of corneal epithelium in dry eye mice model. The note with it: for TUNEL positive (Cy3 labeled) cells in cornea, apoptosis: 14 days, vs dry eye model group. In kind it is in vivo, C57/BL6 mice. The method in brief: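 Female C57/BL6 mice, 6–8 weeks, n=5/group. Dry eye induced over 14 days. Both eyes received 5 µL drops twice daily: test compound 5% or 7% W/V, vehicle, or 5% reference antagonist. Eyes then excised, OCT-embedded and cut into 6 µm frozen central sagittal sections. Sections TUNEL/DAPI-stained. TUNEL-positive cells counted in the central 200 µm corneal epithelial field at ×400. n=10 eyes/group; mean ± SEM.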

Assay [4] relates to dry eye mice model. Description: Dry eye mice model, overall effect. The note with it: 5% vs 7% (W/V) compound 1b, topical. In kind it is in vivo, C57/BL6 mice. The method in brief:
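Female C57/BL6 mice (6–8 weeks, n = 5/group) were kept at RH 15, airflow 2 m/s and 21–23 °C for 14 days, with s.c. scopolamine hydrobromide (0.5 mg/0.2 ml) three times daily. Test compound (5% or 7% W/V) was given as 5 µL drops to both eyes twice daily. Read-outs were fluorescein score summed over five corneal regions, PAS goblet density and TUNEL; 10 eyes/group.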

The subject of assay [5] is LFA-1/ICAM-1. The note with it: read-out: previously reported IC50; HUT 78T cells; cited from earlier work.

Chain of LFA-1/ICAM-1 (Homo sapiens, UniProt P20701) (P20701 26-1170): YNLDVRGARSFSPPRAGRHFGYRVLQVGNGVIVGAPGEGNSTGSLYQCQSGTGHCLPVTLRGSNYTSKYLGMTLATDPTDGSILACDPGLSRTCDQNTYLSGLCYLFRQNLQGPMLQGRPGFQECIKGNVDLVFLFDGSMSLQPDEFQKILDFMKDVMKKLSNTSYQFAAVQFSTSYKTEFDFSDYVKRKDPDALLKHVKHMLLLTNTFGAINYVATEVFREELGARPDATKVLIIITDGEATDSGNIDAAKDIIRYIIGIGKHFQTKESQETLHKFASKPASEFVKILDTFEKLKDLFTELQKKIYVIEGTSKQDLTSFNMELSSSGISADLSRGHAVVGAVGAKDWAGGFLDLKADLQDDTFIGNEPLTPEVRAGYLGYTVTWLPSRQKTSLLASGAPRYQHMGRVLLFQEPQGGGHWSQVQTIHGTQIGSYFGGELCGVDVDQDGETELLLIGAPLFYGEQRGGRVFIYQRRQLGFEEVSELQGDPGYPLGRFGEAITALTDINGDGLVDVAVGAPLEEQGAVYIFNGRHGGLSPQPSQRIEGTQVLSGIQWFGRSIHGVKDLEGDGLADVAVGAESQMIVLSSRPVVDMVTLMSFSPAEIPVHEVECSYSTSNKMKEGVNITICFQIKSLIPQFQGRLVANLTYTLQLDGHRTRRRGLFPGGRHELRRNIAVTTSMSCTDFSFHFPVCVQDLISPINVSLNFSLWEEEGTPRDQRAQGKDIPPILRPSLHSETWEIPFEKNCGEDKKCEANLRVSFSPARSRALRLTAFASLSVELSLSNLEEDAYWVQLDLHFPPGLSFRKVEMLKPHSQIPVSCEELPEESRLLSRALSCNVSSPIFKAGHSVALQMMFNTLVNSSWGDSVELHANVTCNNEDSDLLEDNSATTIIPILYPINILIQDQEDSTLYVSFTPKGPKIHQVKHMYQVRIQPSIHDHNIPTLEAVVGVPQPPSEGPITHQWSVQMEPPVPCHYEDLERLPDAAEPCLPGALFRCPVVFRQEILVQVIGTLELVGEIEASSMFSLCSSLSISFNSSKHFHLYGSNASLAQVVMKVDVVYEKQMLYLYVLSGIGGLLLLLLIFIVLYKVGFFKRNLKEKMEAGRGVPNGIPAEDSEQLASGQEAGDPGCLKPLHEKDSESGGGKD
Chain of LFA-1/ICAM-1 (Homo sapiens, UniProt P20701) (P05107 23-769 partner): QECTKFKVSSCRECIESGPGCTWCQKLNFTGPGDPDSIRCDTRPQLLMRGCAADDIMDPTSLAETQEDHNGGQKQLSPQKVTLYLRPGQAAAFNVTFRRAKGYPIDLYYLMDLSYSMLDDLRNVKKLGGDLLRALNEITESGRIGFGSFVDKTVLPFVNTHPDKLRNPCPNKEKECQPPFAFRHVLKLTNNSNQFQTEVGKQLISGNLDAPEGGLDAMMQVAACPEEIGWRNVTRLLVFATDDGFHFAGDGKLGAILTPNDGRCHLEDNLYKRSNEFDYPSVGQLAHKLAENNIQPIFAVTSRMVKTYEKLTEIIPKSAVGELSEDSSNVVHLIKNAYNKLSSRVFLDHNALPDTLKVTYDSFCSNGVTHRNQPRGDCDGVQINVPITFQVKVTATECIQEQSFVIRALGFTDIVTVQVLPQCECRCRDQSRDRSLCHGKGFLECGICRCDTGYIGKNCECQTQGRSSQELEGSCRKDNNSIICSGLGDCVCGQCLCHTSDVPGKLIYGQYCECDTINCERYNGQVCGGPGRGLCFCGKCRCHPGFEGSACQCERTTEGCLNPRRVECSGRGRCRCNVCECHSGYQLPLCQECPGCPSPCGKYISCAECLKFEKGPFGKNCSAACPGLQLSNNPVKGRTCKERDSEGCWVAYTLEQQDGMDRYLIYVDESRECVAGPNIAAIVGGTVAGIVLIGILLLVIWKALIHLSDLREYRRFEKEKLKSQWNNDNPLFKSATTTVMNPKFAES

As for `CS(=O)(=O)c1cccc(C[C@H](NC(=O)c2c(Cl)cc3c(c2Cl)CCN(S(=O)(=O)c2ccc4ccoc4c2)C3)C(=O)O)c1` [Compound 1a, (S)-2-(2-(Benzofuran-6-ylsulfonyl)-5,7-dichloro-1,2,3,4-tetrahydroisoquinoline-6-carboxamido)-3-(3-(methylsulfonyl)phenyl)propanoic acid], on LFA-1/ICAM-1 [1], the “LFA-1/ICAM-1 antagonist activity in words” value was “decreased LFA-1/ICAM-1 antagonist activity obviously”. For the compound `CS(=O)(=O)c1cccc(C[C@H](NC(=O)c2c(Cl)cc3c(c2Cl)CCN(C(=O)NCc2ccc4ccoc4c2)C3)C(=O)O)c1` [Compound 1b, (S)-2-(2-((Benzofuran-6-ylmethyl)carbamoyl)-5,7-dichloro-1,2,3,4-tetrahydroisoquinoline-6-carboxamido)-3-(3-(methylsulfonyl)phenyl)propanoic acid], on LFA-1/ICAM-1 [1], the “LFA-1/ICAM-1 antagonist activity in words” value is given as “certain LFA-1/ICAM-1 antagonist activity”. The “density of goblet cells on conjunctival epithelium” value with dry eye mice model [2] (5% (W/V) compound 1b) and in the assay on dry eye mice model [2] (7% (W/V) compound 1b) was “significantly increased the density of goblet cells; also recorded: significantly increased goblet cell density” in each case. For the same compound, the “TUNEL positive (Cy3 labeled) cells in cornea, apoptosis” value in the assay with dry eye mice model [3] (5% (W/V) compound 1b) and with dry eye mice model [3] (7% (W/V) compound 1b) was “markedly decreased; also recorded: protective effect on apoptosis of ocular surface cells” in each case. Also, the “anti-apoptotic effect compared with Lifitegrast treatment group” value in the assay on dry eye mice model [3] (5% or 7% compound 1b vs 5% Lifitegrast) is given as “weaker than that of Lifitegrast”. The “difference in effect between the two concentrations” value in the assay with dry eye mice model [4] was “no statistical difference in the effect between 5% and 7%”. For `CS(=O)(=O)c1cccc(C[C@H](NC(=O)c2c(Cl)cc3c(c2Cl)CCN(C(=O)Cc2ccc4occc4c2)C3)C(=O)O)c1` [Compound 1c, (S)-2-(2-(2-(Benzofuran-5-yl)acetyl)-5,7-dichloro-1,2,3,4-tetrahydroisoquinoline-6-carboxamido)-3-(3-(methylsulfonyl)phenyl)propanoic acid], at LFA-1/ICAM-1 [1], the “IC50 level in words” value was “several micromol levels” and the “LFA-1/ICAM-1 antagonist activity in words” value is listed as “certain LFA-1/ICAM-1 antagonist activity”.

With `CS(=O)(=O)c1cccc(C[C@H](NC(=O)c2c(Cl)cc3c(c2Cl)CCN(C(=O)c2ccc4ncnn4c2)C3)C(=O)O)c1` [Compound 1d, (S)-2-(2-([1,2,4]Triazolo[1,5-a]pyridine-6-carbonyl)-5,7-dichloro-1,2,3,4-tetrahydroisoquinoline-6-carboxamido)-3-(3-(methylsulfonyl)phenyl)propanoic acid], the “LFA-1/ICAM-1 antagonist activity in words” value at LFA-1/ICAM-1 [1] is recorded as “decreased LFA-1/ICAM-1 antagonist activity obviously”. The same measure, in the same setting: in the case of `C#Cc1cccc(C(=O)N2CCc3c(cc(Cl)c(C(=O)N[C@@H](Cc4cccc(S(C)(=O)=O)c4)C(=O)O)c3Cl)C2)c1` [Compound 1e, (S)-2-(2-(3-Ethynylbenzoyl)-5,7-dichloro-1,2,3,4-tetrahydroisoquinoline-6-carboxamido)-3-(3-(methylsulfonyl)phenyl)propanoic acid] it was “decreased LFA-1/ICAM-1 antagonist activity obviously”. `O=C(NC(Cc1ccc2ncccc2c1)C(=O)O)c1c(Cl)cc2c(c1Cl)CCN(C(=O)c1ccc3ccoc3c1)C2` (centres unmarked) [Compound 1f, 2-(2-(Benzofuran-6-carbonyl)-5,7-dichloro-1,2,3,4-tetrahydroisoquinoline-6-carboxamido)-3-(quinolin-6-yl)propanoic acid]: the “IC50 level in words” value against LFA-1/ICAM-1 [1] is reported as “several micromol levels”. With `O=C(NC(Cc1ccc2c(c1)S(=O)(=O)CC2)C(=O)O)c1c(Cl)cc2c(c1Cl)CCN(C(=O)c1ccc3ccoc3c1)C2` (centres unmarked) [Compound 1g, 2-(2-(Benzofuran-6-carbonyl)-5,7-dichloro-1,2,3,4-tetrahydroisoquinoline-6-carboxamido)-3-(1,1-dioxido-2,3-dihydrobenzo[b]thiophen-6-yl)propanoic acid], at LFA-1/ICAM-1 [1], the “LFA-1/ICAM-1 antagonist activity in words” value is “loss of activity”. For the compound `O=C1CCc2ccc(CC(NC(=O)c3c(Cl)cc4c(c3Cl)CCN(C(=O)c3ccc5ccoc5c3)C4)C(=O)O)cc2N1` (centres unmarked) [Compound 1h, 2-(2-(Benzofuran-6-carbonyl)-5,7-dichloro-1,2,3,4-tetrahydroisoquinoline-6-carboxamido)-3-(2-oxo-1,2,3,4-tetrahydroquinolin-7-yl)propanoic acid], at LFA-1/ICAM-1 [1], the “IC50 level in words” value was “several micromol levels”. The IC50 is the midpoint of a concentration-inhibition curve. As for `CS(=O)(=O)c1cccc(C[C@H](NC(=O)c2c(Cl)cc3c(c2Cl)CCN(C(=O)c2ccc4ccoc4c2)C3)C(=O)O)c1` [Lifitegrast, reference compound], the IC50 at LFA-1/ICAM-1 [1] (IC50, Jurkat T-cell adhesion assay, text and Fig. 3) was roughly 10.5 nM; with LFA-1/ICAM-1 [5] it was 9 nM.
